Assay outcomes (PubChem BioAssay)
IDE inh – inhibits human insulin-degrading enzyme in HEK cells | P14735 | FAbetaB cleavage, fluorescence polarization | inhibition, % at 5.59 µM | 0.41% of 320,000 active;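 active means percent inhibition above the average of all tested compounds plus 3 SD, set per screening campaign, cut at about 16% in these data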;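 further: IDE supplied by intact live HEK cells; FP after avidin binding of uncleaved biotin substrate so inhibition keeps polarization high; 0% = DMSO wells and 100% = 60 µM reference IDE inhibitor Ii1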
Target sequence (P14735 whole entry, looked up): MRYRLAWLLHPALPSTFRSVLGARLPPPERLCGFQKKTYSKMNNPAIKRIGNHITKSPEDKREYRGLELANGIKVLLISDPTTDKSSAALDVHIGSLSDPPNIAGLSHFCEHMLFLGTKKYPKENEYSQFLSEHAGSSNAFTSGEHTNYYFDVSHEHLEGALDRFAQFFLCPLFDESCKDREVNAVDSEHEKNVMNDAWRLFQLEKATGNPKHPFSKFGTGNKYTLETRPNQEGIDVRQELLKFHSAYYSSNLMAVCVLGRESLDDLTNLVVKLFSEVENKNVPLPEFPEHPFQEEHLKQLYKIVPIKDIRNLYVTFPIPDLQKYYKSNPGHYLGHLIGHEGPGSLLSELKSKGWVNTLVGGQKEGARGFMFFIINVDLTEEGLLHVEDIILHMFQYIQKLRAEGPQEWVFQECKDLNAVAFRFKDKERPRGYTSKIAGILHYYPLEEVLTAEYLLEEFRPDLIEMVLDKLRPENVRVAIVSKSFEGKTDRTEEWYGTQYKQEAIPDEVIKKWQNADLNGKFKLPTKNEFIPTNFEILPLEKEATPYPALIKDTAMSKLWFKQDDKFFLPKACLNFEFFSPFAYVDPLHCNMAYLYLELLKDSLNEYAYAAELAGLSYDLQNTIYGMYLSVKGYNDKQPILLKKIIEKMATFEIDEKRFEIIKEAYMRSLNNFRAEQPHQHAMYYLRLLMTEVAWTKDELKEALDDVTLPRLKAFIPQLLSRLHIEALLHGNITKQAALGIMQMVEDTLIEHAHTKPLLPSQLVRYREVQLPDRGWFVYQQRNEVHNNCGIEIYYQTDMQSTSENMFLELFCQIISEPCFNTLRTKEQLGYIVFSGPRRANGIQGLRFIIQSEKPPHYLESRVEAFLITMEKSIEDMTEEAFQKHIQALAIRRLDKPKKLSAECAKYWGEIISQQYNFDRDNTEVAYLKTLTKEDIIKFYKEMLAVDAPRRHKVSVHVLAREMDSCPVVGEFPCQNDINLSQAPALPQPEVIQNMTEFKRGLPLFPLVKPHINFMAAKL
TPT1 inh – blocks Candida albicans tRNA 2'-phosphotransferase; recombinant caTPT1, FP RNA substrate dephosphorylation; inhibition, % at 5 µM; 0.81% of 300,000 active; AID 1962;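 active means inhibition above the mean of all tested compounds plus 3 SD, set per screening campaign, cut at about 24% in these data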;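 further: plate controls were DMSO alone for no effect and ferristatin control at 100 nM for full effect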
CSN deneddyl inh – CSN deneddylation inhibition; Q92905; Purified CSN, SCF-Nedd8-OG deneddylation, fluorescence polarization; 0.38% of 360,000 active; inhibition, % at 12.5 µM;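 active means pattern-corrected inhibition above about 35%, with an unprinted fluorescence ratio check between 0.5 and 1.5, limit read from the data, passing the limit was not always enough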;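 further: 0% = enzyme with substrate and 100% = substrate without enzyme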
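Assay system: Purified human Csn5 enzyme expressed in HEK293T cells | Amount: Enzyme 0.24 nM | Measured by: Fluorescence polarization readout | Medium: Tris/NaCl/DTT buffer, pH 7.5 | Compound dosing: One concentration, 12.5 µM, 0.25% DMSO | Times: 90 min incubation of compound, enzyme and substrate at room temperature | Control set: no-enzyme wells high, enzyme-with-substrate wells low | Read-out: % inhibition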
Rpn11 inh – Rpn11 (human) deubiquitinase inhibition. O00487. human 26S proteasome, Ub4-pepOG fluorescence polarization; 20S core pre-blocked with epoxomicin. inhibition, % at 20 µM. 0.59% of 360,000 active. AID 588493;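 active means inhibition at 20 µM, scaled to each plate's controls, above about 33%, limit read from the data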
HNF4A DNA FP – change in binding of human HNF4 alpha to DNA. P41235. 0.3% of 360,000 active. HNF4a-FITC DNA binding, fluorescence polarization, 1 h. activity change, % at 10 µM; in the data active means activity change above about 30%, passing the limit was not always enough
IDE act – activators of human insulin-degrading enzyme in cells; P14735; HEK cells, FAbeta-B cleavage, fluorescence polarization; 0% vehicle, 100% cell-free pure enzyme wells; activation, % at 5.96 µM; AID 493087; 0.073% of 340,000 active;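 active means activation above the mean of all tested compounds plus 3 SD, set per screening campaign, cut at about 17% in these data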
TPT1 inh confirm – confirmation of Candida albicans TPT1 inhibitors; shares compounds with TPT1 inh; recombinant caTPT1, fluorescence polarization, RNase T1 coupled; inhibition, % at 5 µM; 74% of 2,400 active; AID 2149;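 active means inhibition above the primary screen limit, the mean inhibition of all tested compounds plus 3 SD, cut at about 25% in these data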
RNase T1 counter – counter-screen for TPT1 inhibitors: inhibitors of Aspergillus oryzae RNase T1; AID 2153; shares compounds with TPT1 inh; RNase T1 cleavage, fluorescence polarization, 1536-well; inhibition, % at 5 µM; 83% of 2,400 active;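 active means inhibition above the solvent-only control well mean plus 3 SD, limit set per screening run, cut at about 23% in these data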;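 further: plate controls were DMSO wells with enzyme for no effect and wells without RNase T1 for full effect; inhibitors block cleavage so intact labeled substrate keeps polarization high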
IDE cell inh cf – cellular human IDE inhibition, confirmation; 51% of 1,200 active; HEK cells, FAbetaB cleavage, fluorescence polarization; inhibition, % at 5.59 µM; AID 435028; shares compounds with IDE inh;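 active means mean inhibition across triplicate wells above the cutoff set by the earlier primary insulin-degrading enzyme screen, cut at about 16% in these data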;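 further: 0% = DMSO wells and 100% = 60 µM reference IDE inhibitor Ii1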
HEK cytotox – counter-screen for IDE inhibitors: cytotoxicity in HEK cells. HEK293 cytotoxicity, ATP luminescence. AID 449730. inhibition, % at 5.59 µM. 28% of 1,200 active. shares compounds with IDE inh; in the data active means inhibition above about 22%;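 further: 0% = vehicle wells and 100% = reference cytotoxic drug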
CSN5 deneddyl – validation of inhibitors of human CSN-mediated cullin deneddylation; Csn5 deneddylation of SCF-Nedd8OG, fluorescence polarization, 90 min; inhibition, % at 16.6 µM; 62% of 540 active; shares compounds with CSN deneddyl inh; AID 720654; in the data active means inhibition above about 50%;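 further: 0% = DMSO with enzyme and 100% = no enzyme wells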
MMP-2 counter – MMP-2 (human) inhibition, counter-screen for CSN hits; shares compounds with CSN deneddyl inh; recombinant MMP-2, FRET substrate fluorescence, 60 min; inhibition, % at 16.6 µM; 33% of 540 active;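 active means corrected plate-normalized z-score of 5 or more, or -5 or less, or inhibition of 15% or more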;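 further: plate controls were DMSO wells with enzyme for no effect and buffer wells lacking MMP-2 for full effect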
Thrombin counter – counter-screen for CSN deneddylation inhibitors: bovine thrombin inhibition. AID 720656. inhibition, % at 16.6 µM. shares compounds with CSN deneddyl inh. 49% of 540 active. bovine thrombin cleavage of Ub4-pepOG, fluorescence polarization;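 active means inhibition at or above a set limit, with a fluorescence interference ratio between 0.5 and a set maximum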
HNF4a DNA conf – change in binding of human HNF4 alpha to DNA, retest; shares compounds with HNF4A DNA FP; HNF4A-FITC DNA binding, fluorescence polarization, 1 h; activity change, % at 12.5 µM; 99% of 210 active; call rule not given here
* = called active by the depositor; . = no result given. Hits are enriched below; roughly 1.7% of the tested compounds scored in any of these assays.

SMILES | IDE inh | TPT1 inh | CSN deneddyl inh | Rpn11 inh | HNF4A DNA FP | IDE act | TPT1 inh confirm | RNase T1 counter | HNF4a DNA conf | others
Fc1ccc(C2=NN(c3ccccc3)C(c3ccco3)C2)cc1 (stereo not given) | 3 | -1 | 11 | 4 | 3 | 3 | . | . | .
CCOC(=O)/C(=C/C1=CC(=C/N(C)C)/C(=O)O1)C(C)=O | 16* | 124* | 93* | . | 66* | -13 | 140* | 138* | . | IDE cell inh cf=23*;HEK cytotox=4;CSN5 deneddyl=121*;MMP-2 counter=-23;Thrombin counter=82*
O=C(c1cccc(N2CCCC2=O)c1)N1CCN(c2ccccc2)CC1 | 2 | 0 | 3 | 2 | -1 | -6 | . | . | .
COc1ccc2[nH]c(=O)c(C(c3nnnn3C(C)(C)C)N(Cc3ccco3)CC3CCCO3)cc2c1 (stereo not given) | 5 | -4 | 2 | -4 | 0 | 3 | . | . | .
CSc1ccccc1NC(=O)CN1CC(C)OC(C)C1 (stereo not given) | 4 | -2 | -6 | -3 | -3 | 4 | . | . | .
CN1/C(=C\C=C2/C(=O)Oc3ccccc3C2=O)C(C)(C)c2ccccc21 | 184* | 98* | . | . | . | . | 5 | 13 | . | IDE cell inh cf=61*;HEK cytotox=23*
O=C(CNC(=O)OCc1ccccc1)Nc1ccc(F)cc1 | -1 | . | -3 | -2 | -2 | 2 | . | . | .
COC(=O)[C@]12CCCCC=C1N(Cc1ccco1)C(=O)[C@H](CC(=O)NCCC(C)C)C2 | . | . | -2 | . | -6 | . | . | . | .
Nc1ccc(/C=C/C(=O)c2cccs2)cc1 | 11 | 78* | 40* | . | 19 | -27 | 96* | 99* | . | CSN5 deneddyl=72*;MMP-2 counter=-16;Thrombin counter=32*
CC1CCN(c2ccc3c(c2)S(=O)(=O)c2ccccc2C3=O)CC1 | 12 | 65* | 30 | . | 58* | -7 | 80* | 88* | 71*
NC(=O)C1CCN(c2ccc3c(c2)S(=O)(=O)c2ccccc2C3=O)CC1 | -1 | 31* | -2 | . | 47* | -3 | 38* | 48* | 67*
COc1cc([C@@H]2[C@H]3CNCC=C3C(C#N)=C(N)C2(C#N)C#N)ccc1OC(C)C | 12 | 34* | 17 | . | 48* | -11 | 24* | 36* | 56*
CS(=O)(=O)N1CCN(c2ccc(NC(=O)c3ccccc3)cc2)CC1 | 0 | 3 | -10 | 0 | 4 | . | . | . | .
O=C(CSc1ccsc1[N+](=O)[O-])N1CCN(c2ccc(Cl)cc2)CC1 | 25* | 3 | 1 | -5 | -7 | -12 | . | . | . | IDE cell inh cf=5;HEK cytotox=16
CCOC(=O)/C(C#N)=C/C=C1\C=Cc2ccccc2N1CC | 12 | 79* | 44* | . | 94* | -33 | 83* | 93* | 101* | CSN5 deneddyl=99*;MMP-2 counter=-1;Thrombin counter=55*
